Reference: ChEMBL document CHEMBL1124174, “Substituted benzamides. 1. Potential nondopaminergic antagonists of chemotherapy-induced nausea and emesis” (J Med Chem, 1988)
Where “and” joins values, the source holds several entries; their conditions need not be identical. Identical values can stand only once.

Experiments:
[1] = tested on: Mustela putorius furo; assay: In vivo antagonism of cisplatin-induced emesis in ferret measured as emetic episodes, twice the dose of 0.2 mg/kg in 4 ferrets; assay type: functional
Procedure, shortened: (§1)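 Nonfasted castrated male Fitch ferrets (1–1.5 kg) had jugular catheters implanted ≥48 h earlier under anesthesia. Compounds or saline were given iv twice, 5 min before and 90 min after cisplatin (12 mg/kg iv; 12 mg/mL in warm 0.9% saline). Emesis was observed up to 4 h; events within 1 min counted as one episode. Results were given as mean emetic episodes and % protection versus a pooled historical/concurrent control. t test versus saline.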

[2] = tested on: Canis familiaris; assay: (§2) In vivo antagonism of cisplatin-induced emesis in dog measured as emetic episodes, twice the dose of 0.8 mg/kg in 3 dogs; assay type: functional, Canis lupus familiaris
Procedure, shortened: (§3)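 Nonfasted mature male or female beagles were dosed sc twice, 30 min before and 120 min after cisplatin (3 mg/kg iv; 3 mg/mL in warm 0.9% saline, used immediately). Emesis was observed up to 5 h; events within 2 min counted as one episode. Results were given as mean emetic episodes and % protection versus a dynamic control (historical and concurrent saline means pooled). t test versus saline.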

[3] = tested on: Canis familiaris; assay: Protection against cisplatin-induced emesis in dog measured as percentage protection for twice the dose of 2.5 mg/kg and in 4 dogs(2 protected); assay type: functional, Canis lupus familiaris
[4] = tested on: Canis familiaris; assay: […] cisplatin-induced emesis in dog was measured for as stereotypy when administered iv twice daily; assay type: functional; settings: Canis lupus familiaris
[5] = target: D(2) dopamine receptor (Rattus norvegicus) (UniProt P61169); assay: In vivo antagonism activity against D2 receptor was measured as stereotypy in rat when administered subcutaneously; assay type: functional, organism-based
Sequence of D(2) dopamine receptor (Rattus norvegicus) (P61169 whole entry): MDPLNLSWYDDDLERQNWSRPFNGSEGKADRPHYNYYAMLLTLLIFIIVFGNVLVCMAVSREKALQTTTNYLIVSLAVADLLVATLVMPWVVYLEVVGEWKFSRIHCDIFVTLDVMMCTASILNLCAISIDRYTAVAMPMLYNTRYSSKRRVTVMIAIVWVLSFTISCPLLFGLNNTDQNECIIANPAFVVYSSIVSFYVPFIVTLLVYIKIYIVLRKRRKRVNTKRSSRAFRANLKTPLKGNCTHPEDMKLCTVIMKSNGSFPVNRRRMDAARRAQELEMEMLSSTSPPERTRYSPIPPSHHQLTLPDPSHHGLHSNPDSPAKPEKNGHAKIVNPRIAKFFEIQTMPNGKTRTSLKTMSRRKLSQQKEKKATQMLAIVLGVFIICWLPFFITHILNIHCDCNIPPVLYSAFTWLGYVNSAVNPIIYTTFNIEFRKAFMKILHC
Procedure, shortened: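 Male Long Evans rats (275 g) were dosed sc in dilute aqueous HCl (pH 4.5-5.5) 30 min before apomorphine (1 mg/kg sc).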

[6] = target: D(2) dopamine receptor (Rattus norvegicus) (UniProt P61169); assay: In vivo antagonistic activity against dopamine D2 receptor was measured as catalepsy in rat when administered subcutaneously; assay type: functional, organism-based
Procedure, shortened: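 Male Long Evans rats (275 g) received graded sc doses in dilute aqueous HCl (pH 4.5-5.5). They were observed 180 min for catalepsy, scored when the animal stayed stationary ≥15 s on a four-cork template.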

[7] = tested on: Mustela putorius furo; assay: (§4) In vivo antagonism of cisplatin-induced emesis in ferret measured as percentage protection for twice the dose of 2.5 mg/kg in 5 ferrets; assay type: functional; procedure, shortened: as §1
[8] = tested on: Mustela putorius furo; assay: as §4; assay type: functional; procedure, shortened: as §1; remark: listed apart in the source
[9] = tested on: Canis familiaris; assay: (§5) In vivo antagonism of cisplatin-induced emesis in dog measured as emetic episodes, twice the dose of 0.2 mg/kg in 4 dogs; assay type: functional, Canis lupus familiaris; procedure, shortened: as §3
[10] = tested on: Canis familiaris; assay: as §5; assay type: functional, Canis lupus familiaris; procedure, shortened: as §3; remark: listed apart in the source
[11] = tested on: Canis familiaris; assay: Protection against cisplatin-induced emesis in dog measured as percentage protection for twice the dose of 0.2 mg/kg; assay type: functional, Canis lupus familiaris
[12] = tested on: Mustela putorius furo; assay: antagonism of cisplatin-induced emesis in ferret measured when administered intravenously twice daily; settings: iv
[13] = tested on: Canis familiaris; assay: Protection against cisplatin-induced emesis in dog measured as percentage protection for twice the dose of 0.8 mg/kg and in 3 dogs(1 protected); assay type: functional, Canis lupus familiaris
[14] = target: D(2) dopamine receptor (Canis lupus familiaris) (UniProt Q9GJU1); assay: In vivo antagonism activity against dopamine D2 receptor was measured as emesis in dog when administered subcutaneously; assay type: functional, organism-based
Sequence of D(2) dopamine receptor (Canis lupus familiaris) (Q9GJU1 whole entry): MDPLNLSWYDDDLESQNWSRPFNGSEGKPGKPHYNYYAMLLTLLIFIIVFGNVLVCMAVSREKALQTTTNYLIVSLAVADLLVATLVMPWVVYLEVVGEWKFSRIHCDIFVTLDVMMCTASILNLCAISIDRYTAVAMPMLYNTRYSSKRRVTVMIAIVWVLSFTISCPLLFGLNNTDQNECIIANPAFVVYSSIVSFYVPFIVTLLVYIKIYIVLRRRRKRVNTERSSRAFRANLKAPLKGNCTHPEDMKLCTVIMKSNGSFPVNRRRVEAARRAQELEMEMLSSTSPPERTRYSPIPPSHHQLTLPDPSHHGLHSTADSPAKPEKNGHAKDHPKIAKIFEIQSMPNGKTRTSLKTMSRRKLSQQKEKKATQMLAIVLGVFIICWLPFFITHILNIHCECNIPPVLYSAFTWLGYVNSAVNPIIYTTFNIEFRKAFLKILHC

[15] = tested on: Mustela putorius furo; assay: In vivo antagonism of cisplatin-induced emesis in ferret measured as percentage protection for twice the dose of 0.8 mg/kg in 5 ferrets; assay type: functional; procedure, shortened: as §1
[16] = tested on: Canis familiaris; assay: (§6) In vivo antagonism of cisplatin-induced emesis in dog measured as emetic episodes, twice the dose of 2.5 mg/kg in 4 dogs; assay type: functional, Canis lupus familiaris; procedure, shortened: as §3
[17] = tested on: Mustela putorius furo; assay: In vivo antagonism of cisplatin-induced emesis in ferret measured as percentage protection for twice the dose of 0.2 mg/kg in 4 ferrets; assay type: functional; procedure, shortened: as §1
[18] = tested on: Canis familiaris; assay: In vivo antagonism of cisplatin-induced emesis in dog measured as percentage protection for twice the dose of 0.2 mg/kg in 4 dogs; assay type: functional, Canis lupus familiaris; procedure, shortened: as §3
[19] = tested on: Canis familiaris; assay: In vivo antagonism of cisplatin-induced emesis in dog measured as percentage protection for twice the dose of 0.8 mg/kg in 3 dogs; assay type: functional, Canis lupus familiaris; procedure, shortened: as §3
[20] = tested on: Canis familiaris; assay: as §6; assay type: functional, Canis lupus familiaris; procedure, shortened: as §3; remark: listed apart in the source
[21] = tested on: Mustela putorius furo; assay: In vivo antagonism of cisplatin-induced emesis in ferret measured as emetic episodes, twice the dose of 0.8 mg/kg in 5 ferrets; assay type: functional; procedure, shortened: as §1
[22] = tested on: Canis familiaris; assay: In vivo antagonism of cisplatin-induced emesis in dog measured as percentage protection for twice the dose of 2.5 mg/kg in 4 dogs; assay type: functional, Canis lupus familiaris; procedure, shortened: as §3
[23] = tested on: Mustela putorius furo; assay: In vivo antagonism of cisplatin-induced emesis in ferret measured as emetic episodes, twice the dose of 2.5 mg/kg in 5 ferrets; assay type: functional; procedure, shortened: as §1
[24] = tested on: Canis familiaris; assay: as §2; assay type: functional, Canis lupus familiaris; procedure, shortened: as §3; remark: listed apart in the source
[25] = target: D(2) dopamine receptor (Rattus norvegicus, UniProt P61169); assay: In vitro antagonistic activity against Dopamine receptor D2 was evaluated for the inhibition of [3H]spiperone binding
Sequence of D(2) dopamine receptor (P61169 whole entry): as the sequence (P61169 whole entry) above
Procedure, shortened: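 Rat striatal membranes were prepared by differential centrifugation in 50 mM Tris pH 7.4 at 4 °C. Membrane protein (10 mg) was incubated 15 min at 37 °C with 0.1 nM [3H]spiperone and varying competitor concentrations. Buffer: 50 mM Tris HCl pH 7.5, 0.1% ascorbic acid, pargyline, 120 mM NaCl, 5 mM KCl, 2 mM CaCl2, 1 mM MgCl2. (+)-Butaclamol defined nonspecific binding. Bound ligand was collected by filtration and scintillation counted. IC50 by log-logit regression.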

[26] = tested on: Mustela putorius furo; assay: In vivo antagonism of cisplatin-induced emesis in ferret measured as percentage protection for twice the dose of 3 mg/kg and in 3 ferrets; assay type: functional; procedure, shortened: as §1
[27] = tested on: Mustela putorius furo; assay: In vivo antagonism of cisplatin-induced emesis in ferret measured as emetic episodes, twice the dose of 3 mg/kg and in 3 ferrets; assay type: functional; procedure, shortened: as §1
[28] = tested on: Canis familiaris; assay: In vivo antagonism of cisplatin-induced emesis in dog measured as percentage protection for twice the dose of 3 mg/kg in 2 dogs; assay type: functional, Canis lupus familiaris; procedure, shortened: as §3
[29] = tested on: Canis familiaris; assay: In vivo antagonism of cisplatin-induced emesis in dog measured as emetic episodes, twice the dose of 3 mg/kg in 2 dogs; assay type: functional, Canis lupus familiaris; procedure, shortened: as §3
[30] = tested on: Canis familiaris; assay: In vivo antagonism of cisplatin-induced emesis in dog measured as emetic episodes, twice the dose of 6 mg/kg in 2 dogs; assay type: functional, Canis lupus familiaris; procedure, shortened: as §3
[31] = tested on: Mustela putorius furo; assay: In vivo antagonism of cisplatin-induced emesis in ferret measured as percentage protection for twice the dose of 3 mg/kg and in 2 ferrets; assay type: functional; procedure, shortened: as §1
[32] = tested on: Canis familiaris; assay: In vivo antagonism of cisplatin-induced emesis in dog measured as percentage protection for twice the dose of 6 mg/kg in 2 dogs; assay type: functional, Canis lupus familiaris; procedure, shortened: as §3
[33] = tested on: Canis familiaris; assay: In vivo antagonism of cisplatin-induced emesis in dog measured as emetic episodes, twice the dose of 3 mg/kg in 3 dogs; assay type: functional, Canis lupus familiaris; procedure, shortened: as §3
[34] = tested on: Canis familiaris; assay: In vivo antagonism of cisplatin-induced emesis in dog measured as percentage protection for twice the dose of 0.3 mg/kg in 2 dogs; assay type: functional, Canis lupus familiaris; procedure, shortened: as §3
[35] = tested on: Canis familiaris; assay: Antagonism of cisplatin-induced emesis in dog measured as emetic episodes, twice the dose of 0.3 mg/kg in 2 dogs.(in vivo); assay type: functional, Canis lupus familiaris; procedure, shortened: as §3
[36] = tested on: Mustela putorius furo; assay: In vivo antagonism of cisplatin-induced emesis in ferret measured as emetic episodes, twice the dose of 1 mg/kg and in 3 ferrets; assay type: functional; procedure, shortened: as §1
[37] = tested on: Canis familiaris; assay: In vivo antagonism of cisplatin-induced emesis in dog measured as percentage protection for twice the dose of 1 mg/kg in 2 dogs; assay type: functional, Canis lupus familiaris; procedure, shortened: as §3
[38] = tested on: Canis familiaris; assay: Antagonism of cisplatin-induced emesis in dog measured as emetic episodes, twice the dose of 1 mg/kg in 2 dogs.(in vivo); assay type: functional, Canis lupus familiaris; procedure, shortened: as §3
[39] = tested on: Canis familiaris; assay: In vivo antagonism of cisplatin-induced emesis in dog measured as emetic episodes, twice the dose of 1 mg/kg in 2 dogs; assay type: functional, Canis lupus familiaris; procedure, shortened: as §3
[40] = tested on: Mustela putorius furo; assay: In vivo antagonism of cisplatin-induced emesis in ferret measured as percentage protection for twice the dose of 0.3 mg/kg and in 3 ferrets; assay type: functional; procedure, shortened: as §1
[41] = tested on: Mustela putorius furo; assay: In vivo antagonism of cisplatin-induced emesis in ferret measured as emetic episodes, twice the dose of 0. 3 mg/kg and in 3 ferrets; assay type: functional; procedure, shortened: as §1

CCN(CC)CCNC(=O)c1cc(Cl)c(N)cc1OC [METOCLOPRAMIDE] gave an Emetic episodes [1] of 5.5, an Emetic episodes [2] of 1 and a Protection [3] of 92%. For the same compound, the ED50 [4] was 0.18 mg/kg, the ED50 [5] was 4 mg/kg and the ED50 [6] was 26 mg/kg. For the same compound, the Protection [7] was 90%, the Protection [8] was 91% and the Emetic episodes [9] was 5. The Emetic episodes [10] was 5, the Protection [11] was 58% and the ED50 [12] was 0.53 mg/kg. For the same compound, the Protection [13] was 92%, the ED50 [14] was 0.36 mg/kg and the Protection [15] was 73% and 66%. The Emetic episodes [16] was 1, the Protection [17] was 22% and 21% and the Protection [18] was 58%. For the same compound, the Protection [19] was 92%, the Emetic episodes [20] was 1 and the Emetic episodes [21] was 2.4. It also gave a Protection [22] of 92%, an Emetic episodes [23] of 0.6 and an Emetic episodes [24] of 1.
Work on CCN(CC)CCNC(=O)c1cc(Cl)c(N)cc1OCC(=O)c1ccccc1 yielded an IC50 [25] of over 1000 nM, a Protection [26] of 100% and an Emetic episodes [27] of 0. It also gave a Protection [28] of 88%, an ED50 [5] of over 40 mg/kg and an ED50 [6] of over 40 mg/kg. The Emetic episodes [29] was 1.5 and the ED50 [14] was over 3 mg/kg.
CCN(CC)CCNC(=O)c1cc(Cl)c(N)cc1O was tested, and the IC50 [25] was over 1000 nM, the ED50 [5] was over 40 mg/kg and the ED50 [6] was over 40 mg/kg. The Emetic episodes [30] was 2, the Protection [31] was 40% and the ED50 [14] was over 1 mg/kg. For the same compound, the Protection [32] was 84%.
For CCN(CC)CCNC(=O)c1cc(Cl)c(N)cc1OCC#N, the IC50 [25] was over 1000 nM, the Protection [26] was 90% and the Emetic episodes [27] was 0.7. It also gave a Protection [28] of 63%, an ED50 [5] of over 40 mg/kg and an ED50 [6] of over 40 mg/kg. For the same compound, the ED50 [14] was over 3 mg/kg and the Emetic episodes [33] was 4.7.
CCN(CC)CCNC(=O)c1cc(Cl)c(N)cc1OCCC(C)OC (configuration not stated) gave an IC50 [25] of over 1000 nM, a Protection [26] of 82% and an Emetic episodes [27] of 1.3. The ED50 [5] was over 40 mg/kg, the ED50 [6] was over 40 mg/kg and the Protection [34] was 28%. The Emetic episodes [35] was 8.5, the Emetic episodes [36] was 4.3 and the Protection [36] was 42%. The Protection [37] was 88%, the ED50 [14] was over 3 mg/kg and the Emetic episodes [38] was 1.5.
With CCN(CC)CCNC(=O)c1cc(Cl)c(N)cc1OCC(OC)OC the IC50 [25] was over 1000 nM, the Protection [26] was 82% and the Emetic episodes [27] was 1.3. It also gave an ED50 [5] of over 40 mg/kg, an ED50 [6] of over 40 mg/kg and a Protection [37] of 88%. It also gave an ED50 [14] of over 3 mg/kg, an Emetic episodes [39] of 1.5 and a Protection [40] of 0%. It also gave an Emetic episodes [41] of 6.7.
In the case of CCN(CC)CCNC(=O)c1cc(Cl)c(N)cc1OC(C)C#N (configuration not stated), the IC50 [25] is reported as over 1000 nM, the Protection [26] is reported as 63% and the Emetic episodes [27] is reported as 2.7. For the same compound, the Protection [28] was 80%, the ED50 [5] was over 40 mg/kg and the ED50 [6] was over 40 mg/kg. For the same compound, the Emetic episodes [29] was 2.5 and the ED50 [14] was over 3 mg/kg.
